Among the data in ChEMBL document CHEMBL4342500, “Modulating Heparanase Activity: Tuning Sulfation Pattern and Glycosidic Linkage of Oligosaccharides” (J Med Chem, 2020) are IC50, Kd and inhibition values, retold here.

Test [1] addresses Coagulation factor X (Homo sapiens, UniProt P00742). In words: Inhibition of coagulation factor 10a (unknown origin) incubated for 2 mins in presence of AT3 by chromogenic substrate based […] assay. An outline of the steps:
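Two-stage chromogenic anti-FXa: sample (heparin 0.002-500 nM or trisaccharide 3.9-4000 nM) with ATIII (0.04 IU), 2 min at 37 °C; FXa (0.32 μg) added, 2 min at 37 °C; chromogenic substrate added, stopped after 2 min with citric acid (20 g/L). Absorbance at 405 nm in triplicate, minus reverse-order sample blank.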

The target in test [2] is T1, Heparanase (Homo sapiens, UniProt Q9Y251).
T1 sequence (Q9Y251 whole entry): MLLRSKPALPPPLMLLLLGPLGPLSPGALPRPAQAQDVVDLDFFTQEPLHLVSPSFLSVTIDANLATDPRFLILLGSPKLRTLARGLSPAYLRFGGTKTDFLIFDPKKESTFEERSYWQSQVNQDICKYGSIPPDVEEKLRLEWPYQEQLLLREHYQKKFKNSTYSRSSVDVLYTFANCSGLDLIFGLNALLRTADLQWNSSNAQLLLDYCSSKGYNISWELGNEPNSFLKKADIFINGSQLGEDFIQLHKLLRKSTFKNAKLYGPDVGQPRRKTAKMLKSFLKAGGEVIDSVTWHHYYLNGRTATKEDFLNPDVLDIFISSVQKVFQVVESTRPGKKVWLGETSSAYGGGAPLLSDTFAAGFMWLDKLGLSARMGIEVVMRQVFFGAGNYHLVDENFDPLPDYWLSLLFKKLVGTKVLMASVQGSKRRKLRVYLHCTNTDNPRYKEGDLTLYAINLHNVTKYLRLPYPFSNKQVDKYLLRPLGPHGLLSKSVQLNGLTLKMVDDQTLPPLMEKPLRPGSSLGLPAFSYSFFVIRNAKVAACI
Description: Inhibition of heparanase (unknown origin) using biotin-heparan sulfate-Eu cryptate as substrate preincubated for 10 mins followed by substrate addition and measured after 60 mins by TR-FRET assay.

For test [3], the target named is Prothrombin (Homo sapiens, UniProt P00734). Description: Inhibition of coagulation factor 2a (unknown origin) incubated for 2 mins in presence of AT3 by chromogenic substrate based […] assay. The essentials: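 Two-stage chromogenic anti-FIIa: sample (heparin 0.002-500 nM or trisaccharide 3.9-4000 nM) with ATIII (0.01 IU), 2 min at 37 °C; FIIa (1.2 nkat) added, 2 min at 37 °C; chromogenic substrate added, stopped after 2 min with citric acid (20 g/L). A405 read in triplicate; reverse-order sample blank subtracted.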

Test [4] has as its target T2, Platelet factor 4 (Homo sapiens, UniProt P02776).
T2 sequence (P02776 whole entry): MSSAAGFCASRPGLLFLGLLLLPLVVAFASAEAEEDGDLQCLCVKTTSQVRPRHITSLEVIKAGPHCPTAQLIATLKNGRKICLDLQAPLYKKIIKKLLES
Description: Binding affinity to PF4 (unknown origin) by BLI assay. The essentials: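 PF4 (100 nM) mixed with ligand (0.08-250 μM trisaccharide; heparin 0.4-400 nM); free PF4 probed against biotin-heparin (5 μg/mL, 18 kDa) loaded on streptavidin biosensors. Mass-transport conditions; response fitted to a solution-affinity equation.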

Test [5] deals with T3, Heparanase (Homo sapiens) (UniProt Q9Y251).
T3 sequence (whole entry): T1 sequence (Q9Y251 whole entry)
In words: Inhibition of human recombinant heparanase assessed as reduction in [35S] labeled ECM degradation at 50 ug/ml incubated for 5 hrs relative to control. The essentials:
(§1)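 [35S]sulfate-labeled ECM on 35 mm dishes incubated 5 h at 37 °C with recombinant human heparanase (0.5 ng/ml), with or without inhibitor, in 1 ml containing 50 mM NaCl, 1 mM DTT, 1 mM CaCl2, 10 mM phosphate-citrate pH 6.0. Released material gel-filtered on Sepharose 6B, eluted with PBS; 0.2 ml fractions counted for radioactivity.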

The target of test [6] is T3, Heparanase (Homo sapiens). In words: Inhibition of human recombinant heparanase assessed as reduction in [35S] labeled ECM degradation at 10 ug/ml incubated for 5 hrs relative to control. An outline of the steps: as §1
For test [7], the system named is MIN6. Description: Inhibition of heparanase (unknown origin) assessed as reduction in ROS production in mouse MIN6 cells co-incubated with heparanase-producing CHO cells at 15 uM incubated for 24 hrs by mitochondrial ROS probe staining based fluorescence microscopic method. The class given is functional, cell-based. The essentials:
(§2)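 MIN6 mouse insulinoma cells in high-glucose DMEM, 10% FBS, 50 μM β-mercaptoethanol, seeded in 4-well slide chambers. At ~50% confluency, switched to conditioned medium from heparanase-producing or control CHO cells and given PBS vehicle or inhibitor for 24 h. Stained with mitochondrial ROS tracker (100 nM); fluorescence imaged by microscopy and extent/intensity quantified.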

Test [8] has as its system MIN6. Description: Inhibition of ROS production in mouse MIN6 cells at 15 uM incubated for 24 hrs by mitochondrial ROS probe staining based fluorescence microscopic method. The class given is functional, cell-based. An outline of the steps: as §2
For test [9], the target named is T3, Heparanase (Homo sapiens). Description: Inhibition of heparanase (unknown origin) assessed as reduction in ROS-mediated SOD1 mRNA level in mouse MIN6 cells co-incubated with heparanase-producing CHO cells at 15 uM incubated for 24 hrs by qRT-PCR analysis. The class given is cell-based. An outline of the steps:
(§3)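 MIN6 cells grown in high-glucose DMEM/10% FBS/50 μM β-mercaptoethanol, cultured at ~50% confluency in conditioned medium from heparanase-producing or control CHO cells with PBS vehicle or inhibitor for 24 h. Total RNA extracted with Trizol; cDNA made from 500 ng RNA; transcripts measured by quantitative real-time PCR.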

Test [10] has as its target T3, Heparanase (Homo sapiens). Description: Inhibition of heparanase (unknown origin) assessed as reduction in ROS-mediated ERO1alpha mRNA level in mouse MIN6 cells co-incubated with heparanase-producing CHO cells at 15 uM incubated for 24 hrs by qRT-PCR analysis. The class given is cell-based. An outline of the steps: as §3
Test [11] relates to MIN6. In words: Inhibition of ROS production in mouse MIN6 cells assessed as reduction in SOD1 mRNA level at 15 uM incubated for 24 hrs by qRT-PCR analysis. The class given is functional, cell-based. An outline of the steps: as §3
Test [12] has as its system MIN6. Description: Inhibition of ROS production in mouse MIN6 cells assessed as reduction in ERO1alpha mRNA level at 15 uM incubated for 24 hrs by qRT-PCR analysis. It is filed as functional, cell-based. The essentials: as §3

Each structure is given as a SMILES string. Calls of active or inactive are those of the source. The calls are words filed in the database; no cut-off is given here.

Chain of Coagulation factor X (P00742 41-179 limits assumed): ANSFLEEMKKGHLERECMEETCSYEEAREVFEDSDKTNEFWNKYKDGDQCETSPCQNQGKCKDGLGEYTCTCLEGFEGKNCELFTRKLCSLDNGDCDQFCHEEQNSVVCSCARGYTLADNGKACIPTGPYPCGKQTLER
Chain of Coagulation factor X (P00742 235-488 limits assumed): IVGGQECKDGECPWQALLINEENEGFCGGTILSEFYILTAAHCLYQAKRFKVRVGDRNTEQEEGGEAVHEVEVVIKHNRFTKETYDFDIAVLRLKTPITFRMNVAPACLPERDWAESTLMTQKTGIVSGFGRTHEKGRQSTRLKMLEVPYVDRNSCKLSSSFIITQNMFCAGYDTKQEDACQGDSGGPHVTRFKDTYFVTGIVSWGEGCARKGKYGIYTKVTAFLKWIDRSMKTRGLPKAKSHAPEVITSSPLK

As for `CO[C@H]1O[C@H](COS(=O)(=O)O)[C@@H](O[C@@H]2O[C@@H](C(=O)O)[C@@H](O[C@H]3O[C@H](COS(=O)(=O)O)[C@@H](O[C@@H]4O[C@H](C(=O)O)[C@@H](O[C@H]5O[C@H](COS(=O)(=O)O)[C@@H](O)[C@H](O)[C@H]5NS(=O)(=O)O)[C@H](O)[C@H]4O)[C@H](OS(=O)(=O)O)[C@H]3NS(=O)(=O)O)[C@H](O)[C@H]2OS(=O)(=O)O)[C@H](O)[C@H]1NS(=O)(=O)O` [FONDAPARINUX], the half-inhibitory concentration (IC50) in [1] worked out at 11 nM.
On to `O=C(O)[C@H]1O[C@@H](O[C@H]2[C@H](O)[C@@H](NS(=O)(=O)O)[C@H](OCCNS(=O)(=O)O)O[C@@H]2COS(=O)(=O)O)[C@H](O)[C@@H](O)[C@@H]1O[C@H]1O[C@H](COS(=O)(=O)O)[C@@H](O)[C@H](O)[C@H]1NS(=O)(=O)O`, for which, in test [2], the IC50 amounted to 42100 nM.
In the case of `O=C(O)[C@H]1O[C@@H](O[C@H]2[C@H](O)[C@@H](NS(=O)(=O)O)[C@@H](OCCNS(=O)(=O)O)O[C@@H]2COS(=O)(=O)O)[C@H](O)[C@@H](O)[C@@H]1O[C@H]1O[C@H](COS(=O)(=O)O)[C@@H](O)[C@H](O)[C@H]1NS(=O)(=O)O`, the half-inhibitory concentration (IC50) is 393 nM in test [2], > 2000 nM in test [1] and > 2000 nM in test [3]. Binding in [4] was put at a Kd of 16000 nM. Also, the inhibition worked out at 100% in test [5] and 50% in test [6]. For the same compound, the inhibition result in [7], in [8], in test [9], in [10], in test [11] and in test [12] was “Active” throughout.
